Screening data (PubChem)
An excerpt weighted towards active compounds, which were near 12% of everything screened.
WT yeast gro inh: growth inhibition of WT yeast, mitochondrial fusion screen; inhibition, % at 10 µM; hit rate 2.1% among 190,000; mitochondrial fusion phenotypic screen, WT strain; AID 1362; in the data active = inhibition above about 58%; tested in S. cerevisiae
Diaph inh CS: counter-screen for diaphorase-based assays: diaphorase inhibitors and chemical oxidizers; diaphorase resazurin-to-resorufin fluorescence, NADH, 16 min; bacterial (C. kluyveri) enzyme, not human; inhibition, % at 20 µM; hit rate 0.69% among 190,000; AID 1217;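 active = primary screen inhibition at 20 µM above a set limit, cut at about 50% in these data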;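 note: plate controls were DMSO with full reaction for no effect and wells lacking NADH for full effect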
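Detection: fluorescence of resorufin formed from resazurin, Ex 544/Em 590 nm; test system: Clostridium kluyveri diaphorase enzyme; amount: 0.14 U/mL diaphorase, enzyme working solution; times: 16-min room-temperature incubation before reading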
KCC2 mod: modulates chloride dependent transport by human KCC2. KCC2 cells, thallium flux FluoZin-2 fluorescence. Q9H2X9. hit rate 2.2% among 190,000. AID 1456. B-score of Tl+ flux slope (higher = more flux/activation; lower = inhibition) at 10 µM;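 active = thallium flux slope and its plate-corrected score both differing from the plate sample mean at a set confidence after two filtering rounds, in either direction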;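 note: slope of fluorescence scaled to starting intensity during 10 to 20 s after thallium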
Lmaj promast: reduces viability of Leishmania major promastigotes. resazurin fluorescence viability. inhibition, % at 10 µM. hit rate 9% among 200,000. AID 1063; in the data active = inhibition above about 50%;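 note: promastigotes grown with compound for 44 hours at 28 °C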
ROMK primary: human ROMK K+ channel modulation, primary screen | P48048 | Tet-inducible ROMK, thallium flux fluorescence; actives lie on both sides | AID 1918 | B-score at 10 µM | hit rate 2% among 130,000;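 active = signal ratio slope over the read window, or its plate-corrected B-score, at least 3 SD from the plate mean, either direction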;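 note: B-score of the F/F0 ratio slope over 7 to 12 s after thallium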
Target sequence (P48048 whole entry, looked up): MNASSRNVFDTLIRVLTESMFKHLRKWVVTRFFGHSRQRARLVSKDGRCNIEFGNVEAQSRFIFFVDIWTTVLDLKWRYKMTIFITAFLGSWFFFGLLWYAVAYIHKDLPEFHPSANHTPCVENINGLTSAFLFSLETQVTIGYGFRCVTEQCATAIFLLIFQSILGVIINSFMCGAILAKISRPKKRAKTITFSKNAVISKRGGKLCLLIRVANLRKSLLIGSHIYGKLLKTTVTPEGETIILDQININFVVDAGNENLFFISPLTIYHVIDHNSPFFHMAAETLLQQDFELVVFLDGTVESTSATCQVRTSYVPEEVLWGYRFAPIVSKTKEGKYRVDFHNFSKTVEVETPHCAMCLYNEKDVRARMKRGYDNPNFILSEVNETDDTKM
Diaph act CS: diaphorase activation or chemical reduction counter-screen; activation factor at 20 µM; hit rate 0.005% among 190,000; Diaphorase/resazurin coupled assay, resorufin fluorescence, 16 min; hits give high values; 1 = vehicle wells, 0 = NADH-free wells;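 active = diaphorase activity raised at least twofold by the compound at 20 µM; inactive = activation factor below 2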
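Test system: Clostridium kluyveri diaphorase, purified enzyme; input: enzyme 0.07 U/mL final; buffer or medium: 50 mM HEPES pH 7.4 with 4.542 mM MgCl2, 0.005% Tween 20; also added: 0.114 mM NADH and 0.1 mM resazurin, final amounts; schedule: 16 min enzyme reaction, ambient temperature; technique: fluorescence of resorufin, 544 nm excitation, 590 nm emission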
Active calls of the source: *; / = no result shown.

SMILES	WT yeast gro inh	Diaph inh CS	KCC2 mod	Lmaj promast	ROMK primary	Diaph act CS
COc1ccccc1-c1cc(C(=O)N2CCN(c3ccc(F)cc3)CC2)no1	12	21	0.35	-10	/	0.8
O=C(CSc1nc2ccccc2c(=O)n1-c1ccc(F)cc1)Nc1ccc2c(c1)CCC2	14	9	-0.55	81*	/	0.9
O=C(NC1CCN(Cc2ccccc2)CC1)c1ccc(N2CC3CC(C2)c2cccc(=O)n2C3)c([N+](=O)[O-])c1 (configuration not stated)	-4	42	0.053	-5	-0.11	0.6
Cn1c(=O)n(C)c2cc(S(=O)(=O)N3CCOCC3)ccc21	-6	7	0.28	-3	/	0.9
O=C(Nc1nc(-c2ccc3c(c2)OCCO3)cs1)c1ccc(S(=O)(=O)N2CCCCC2)cc1	21	20	0.8	86*	/	0.8
C/C(=N\NC(=S)NCCc1ccccc1)c1cccc(Br)c1	27	19	-0.17	-5	1.2	0.8
CCOC(=O)N1CCN(C(=O)CSCC(=O)Nc2nc(-c3ccc(C)cc3)cs2)CC1	-19	1	-1.1	5	/	1
CN(N)c1nc(C(F)(F)F)nc2ccccc12	5	8	-0.63	0	0.26	0.9
COc1nc(SC)nc(Cl)c1Cc1ccc(OC(C)C)cc1	59*	3	-0.4	66*	1.5	1
Cc1cc(C=C2C(=O)c3ccccc3C2=O)c(C)n1-c1ccc(Cl)cc1	22	22	/	-2	/	0.8
Cc1cc(C)cc(N(C(=O)CNS(=O)(=O)c2ccccc2)C(C(=O)NCc2ccccc2)c2ccc(C)o2)c1 (configuration not stated)	17	13	-2	55*	/	0.9
O=c1[nH]c(CN2CCN(S(=O)(=O)c3cccs3)CC2)nc2c(Br)cc(Br)cc12	24	3	1.1	11	0.87	1
COc1ccc(N(C(=O)c2ccco2)S(=O)(=O)c2cc(Cl)c(Cl)cc2Cl)cc1	59*	17	-0.15	6	0.56	0.8
COc1ccccc1-c1nnn(C/C(N)=N/O)n1	-4	1	0.066	72*	-0.15	1
NS(=O)(=O)c1ccc(CCNCc2cc(Br)ccc2OCc2ccccc2)cc1	1	-4	-1.6	55*	-2.1	1
COc1ccccc1N1CCN(c2nc3c(C)cccn3c(=O)c2C=O)CC1	/	9	-0.26	-2	/	0.9
CC(C)c1ccc(N)c(S(=O)(=O)O)c1	/	/	0.69	/	-0.61	/
COc1ccc(C(NC(=O)c2c(F)c(F)c(F)c(F)c2F)c2ccccc2)cc1 (configuration not stated)	29	12	-1	95*	/	0.9
CN(C)c1ccc(NC(=O)C2CCCN(S(=O)(=O)c3ccccc3)C2)cc1 (configuration not stated)	6	13	1.1	-1	-0.017	0.9
CC1CN(CCC(=O)Nc2ccc3c(c2)CCC3)CC(C)O1 (configuration not stated)	5	8	/	86*	-0.35	0.9
COc1ccc(C=O)cc1Cn1ccnc1	-10	8	-0.29	-8	0.21	0.9
CN(Cc1ccccc1)CC(O)COc1ccc(CNCCOc2cccnc2)cc1 (configuration not stated)	1	-15	/	84*	-0.67	1.2
COc1ccc(C(=O)NC(=S)NNC(=O)c2c(-c3ccccc3)noc2C)cc1OC	/	/	1	/	/	/
COc1cc(OC)c(C2=NOC(C(=O)N3CCN(C(=O)c4ccco4)CC3)C2)cc1Cl (configuration not stated)	-21	2	-0.61	-5	0.003	1
CC1CCN(CCCn2c(SCC(=O)Nc3ccccc3Cl)nc3ccccc3c2=O)CC1	12	8	-0.11	65*	-0.64	0.9
SMILES	WT yeast gro inh	Diaph inh CS	KCC2 mod	Lmaj promast	ROMK primary	Diaph act CS
CCOC(=O)c1ccc(Nc2ncccc2[N+](=O)[O-])cc1	2	0	1.5	-2	-0.7	1
Cn1c(=O)c(=O)n(C)c2cc(S(=O)(=O)N3CCc4ccccc43)ccc21	-12	11	/	52*	/	0.9
CC1=CC(=Nc2c(C)n(C)n(-c3ccccc3)c2=O)C=C(C)C1=O	12	70*	-0.75	72*	/	0.3
Cc1noc(C)c1S(=O)(=O)N(CC(=O)N1CCCCCC1)c1ccc(C(C)C)cc1	10	4	-0.14	63*	/	1
COc1cc(OC)cc(C(=O)Nc2ccc(S(=O)(=O)Nc3nc(C)cc(C)n3)cc2)c1	-1	0	/	-5	-0.031	1
CCOc1ncccc1C(=O)OCC(=O)NCCc1ccccc1	-4	9	0.38	5	0.022	0.9
O=C(N/N=C/c1ccncc1)c1cccc(NC(=O)c2ccccc2Cl)c1	-9	0	0.11	62*	-0.58	1
COc1ccc(C(=O)Nc2ccccc2C(N)=O)cc1	40	7	/	0	/	0.9
CCOc1ccc2nc(NC(=O)C3CCCN(S(=O)(=O)c4cccs4)C3)sc2c1 (configuration not stated)	42	21	/	55*	/	0.8
O=C(CSc1nc(-c2ccccc2)c(-c2ccccc2)[nH]1)Nc1nccs1	43	13	/	98*	0.44	0.9
COC(=O)C1=CN(c2cccc(C)c2)C=C(C(=O)OC)C1c1cc(OC)c(O)c([N+](=O)[O-])c1	-8	19	-3.1	2	-1	0.8
CC(=O)c1c(O)c2ccccc2n(C)c1=O	8	22	0.059	-4	-0.21	0.8
COc1ccc(NC(=O)c2cncc(Br)c2)cc1S(=O)(=O)N1CCCCC1	16	13	0.69	73*	/	0.9
CC(C)C(c1nnnn1C1CCCC1)N1c2ccccc2CC1C (configuration not stated)	64*	4	0.087	7	/	1
CC(C)(C)c1ccc(C(=O)NC(=S)Nc2sc3c(c2C#N)CCC3)cc1	-10	14	0.15	-2	/	0.9
Cn1nnnc1Sc1ncnc2scc(-c3ccccc3)c12	26	22	-1.1	70*	/	0.8
COCCNC(=O)CSc1nc2cc(OC)c(OC)cc2c(=O)n1CCc1ccc(S(N)(=O)=O)cc1	1	8	1.6	-3	0.6	0.9
CCCC1=NN(C(=O)Cc2ccc(OC)c(OC)c2)C(O)(C(F)(F)F)C1 (configuration not stated)	/	/	0.014	/	/	/
Cc1ccccc1NC(=S)NC(=O)CCc1ccccc1	12	-1	0.35	100*	/	1
S=C(NCC1CCCO1)NC12CC3CC(CC(C3)C1)C2 (configuration not stated)	68*	12	-0.45	62*	-0.4	0.9
COc1ccc(C(=O)OCC(=O)N(C)C2CCS(=O)(=O)C2)cc1S(=O)(=O)N1CCCc2ccccc21 (configuration not stated)	3	-4	0.47	-5	-0.39	1
CN1CCN(C(=O)CCn2nc(-c3ccccc3)c3ccccc3c2=O)CC1	29	11	-0.79	54*	0.19	0.9
